Reference: ChEMBL document CHEMBL1121809, “Cyclic guanidines. 14. Imidazo[1,2-a]thienopyrimidin-2-one derivatives as blood platelet aggregation inhibitors” (J Med Chem, 1981)

Legend:
Rattus norvegicus [1] = species: Rattus norvegicus; test: In vitro inhibition of ADP-induced blood platelet aggregation; format: functional
Outline: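 Rat carotid citrated blood was spun at 230g for 7 min to give PRP, adjusted with PPP to about 5 × 10⁵ platelets/μL. Compound in saline or MeOH was added before 10 μM ADP in Tris-HCl/NaCl pH 7.4 with CaCl₂. Aggregation was read at 30 °C, 1100 rpm, as maximal ΔA. EC50 is the concentration giving 50% inhibition.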

Rattus norvegicus [2] = species: Rattus norvegicus; test: In vitro inhibition of collagen-induced blood platelet aggregation; format: functional
Outline: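 Rat PRP (about 5 × 10⁵ platelets/μL) was preincubated with compound added in saline or MeOH. Aggregation was started with bovine tendon collagen suspension in Tris buffer (absorbance 0.270 at 420 nm; lag 2–3 min). Read at 30 °C, 1100 rpm, as initial maximal rate ΔA/min. EC50 is the concentration giving 50% inhibition.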

Rattus norvegicus [3] = test: Ex vivo inhibition of collagen-induced blood platelet aggregation in rat was measured 2 hr after administration of vehical alone; format: functional
Outline: (§1)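 Overnight-fasted rats were dosed orally at (50 mg/10 mL)/kg in 0.5% Tween 80; controls got vehicle at 10 mL/kg. PRP was made from carotid citrated blood 2 h later under pentobarbital. Collagen suspension (absorbance 0.270 at 420 nm) drove aggregation at 30 °C, 1100 rpm. Read-out was the initial maximal rate of absorbance fall (ΔA/min). Inhibition percent is versus controls; 5–7 rats, mean ± SD.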

Rattus norvegicus [4] = test: (§2) Ex vivo inhibition of collagen-induced blood platelet aggregation in rat was measured 2 hr after oral administration of 50 mg/kg; format: functional; set-up: scale not given here; outline: as §1
Rattus norvegicus [5] = test: as §2; format: functional; outline: as §1
Rattus norvegicus [6] = species: Rattus norvegicus; test: Inhibition of collagen-induced blood platelet aggregation in rat after 24 hr; format: functional
Outline: (§3)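 Fasted rats received one oral 50 mg/kg dose in 0.5% Tween 80, and PRP was prepared 3, 6 or 24 h later; vehicle controls were bled at 3 h. Collagen-induced aggregation was read as initial maximal rate ΔA/min at 30 °C. Percent inhibition is versus controls; 5–7 animals, mean ± SD.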

Rattus norvegicus [7] = species: Rattus norvegicus; test: Inhibition of collagen-induced blood platelet aggregation in rat after 3 hrs; format: functional; outline: as §3
Rattus norvegicus [8] = species: Rattus norvegicus; test: Inhibition of collagen-induced blood platelet aggregation in rat after 6 hrs; format: functional; outline: as §3
Rattus norvegicus [9] = species: Rattus norvegicus; test: Inhibition of ADP-induced blood platelet aggregation in rat after 24 hr; format: functional
Outline: (§4)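 This is an ex vivo time course after a single oral 50 mg/kg dose in 0.5% Tween 80 to fasted rats, with PRP made at 3, 6 or 24 h; controls got vehicle 3 h before blood collection. ADP (10 μM) aggregation was read as extent ΔA at 30 °C. Percent inhibition is versus controls; 5–7 animals, mean ± SD.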

Rattus norvegicus [10] = species: Rattus norvegicus; test: Inhibition of ADP-induced blood platelet aggregation in rat after 3 hr; format: functional; outline: as §4
Rattus norvegicus [11] = species: Rattus norvegicus; test: Inhibition of ADP-induced blood platelet aggregation in rat after 6 hr; format: functional; outline: as §4
Rattus norvegicus [12] = test: Effect on systolic blood pressure in rat after an oral dose at 50 mg/kg (1h after dose); format: functional, Artery
Outline: (§5)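 Male Wistar-Imamichi rats, 250 g, were given the compound orally at (50 mg/7.5 mL)/kg as a suspension in 0.5% CMC or 0.5% Tween 80. Systolic pressure and heart rate were taken by tail-cuff after prewarming at 55–60 °C for 3 min, before dosing and at set times after. Five rats per group, mean ± SD. Pressure is reported as decrease and heart rate as percent change.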

Rattus norvegicus [13] = test: Effect on systolic blood pressure in rat after an oral dose at 50 mg/kg (3h after dose); format: functional, Artery; outline: as §5
Rattus norvegicus [14] = test: Effect on systolic blood pressure in rat after an oral dose at 50 mg/kg (5h after dose); format: functional, Artery; outline: as §5
Rattus norvegicus [15] = test: Effect on systolic blood pressure in rat after an oral dose at 50 mg/kg; format: functional, Artery; outline: as §5
Rattus norvegicus [16] = test: Effect on heart rate in rat after an oral dose at 50 mg/kg (3h after dose); format: functional; outline: as §5
Rattus norvegicus [17] = test: Effect on heart rate in rat after an oral dose at 50 mg/kg (4h after dose); format: functional; outline: as §5
Rattus norvegicus [18] = test: Effect of compound on heart rate in rat after an oral dose at 50 mg/kg; format: functional; outline: as §5
Rattus norvegicus [19] = test: Effect on heart rate in rat after an oral dose at 50 mg/kg (1h after dose); format: functional; outline: as §5

EC50 (Rattus norvegicus [1]) | EC50 (Rattus norvegicus [2]) | SMILES | Delta A/min (Rattus norvegicus [3]) | Delta A/min (Rattus norvegicus [4]) | Delta A/min (Rattus norvegicus [5]) | other results
2 µM | 100 nM | Cl.O=C1CN2Cc3c(sc4c3CCC(O)C4)N=C2N1 (stereo not given) | 0.117 | 2000 |  | 
120 µM | 20000 nM | Cl.O=C1CN2Cc3c(-c4ccccc4)csc3NC2=N1 |  |  | 0.198 ΔA/min | 
1.2 µM | 160 nM | Cl.O=C1CN2Cc3c(sc4c3SCCC4)NC2=N1 | 0.171 | 0.125 ΔA/min |  | 
40 µM | 250 nM | Cl.O=C1CN2Cc3c(sc4c3CCC4)N=C2N1 |  |  | 0.072 ΔA/min | 
1.2 µM | 120 nM | CCOC(=O)N1CCc2c(sc3c2CN2CC(=O)NC2=N3)C1.Cl | 0.171 | 115000 |  | Delta A/min (Rattus norvegicus [6]): 30000; Delta A/min (Rattus norvegicus [7]): 120000; Delta A/min (Rattus norvegicus [8]): 0.072
3 µM | 2200 nM | CCCc1c(CC)sc2c1CN1CC(=O)NC1=N2.Cl |  |  | 0.008 ΔA/min | 
17 µM | 3500 nM | Cc1scc2c1CN1CC(=O)NC1=N2.Cl | 0.29 | 0.198 ΔA/min |  | 
4.2 µM | 2200 nM | Cl.O=C1CN2Cc3c(sc4c3CCC(OCc3ccccc3)C4)N=C2N1 (stereo not given) | 0.117 | 42000 |  | 
5 µM | 1000 nM | Cc1sc2c(c1C)CN1CC(=O)NC1=N2.Cl |  |  | 0.073 ΔA/min | Delta A/min (Rattus norvegicus [9]): 0.168; Delta A/min (Rattus norvegicus [10]): 0.173; Delta A/min (Rattus norvegicus [11]): 0.168; Delta A/min (Rattus norvegicus [6]): 0.164; Delta A/min (Rattus norvegicus [7]): 0.094; Delta A/min (Rattus norvegicus [8]): 0.153
150 µM | 900 nM | Cc1sc2c(c1Cl)CN1C(=N2)NC(=O)C1C (stereo not given) |  |  |  | 
160 µM | 4000 nM | O=C1CN2Cc3c(sc4c3CCCC4Cc3ccccc3)N=C2N1 (stereo not given) |  |  |  | 
2 µM | 540 nM | Cl.O=C1CN2Cc3c(sc4c3CCSC4)N=C2N1 | 0.178 | 0 |  | 
2 µM | 620 nM | CC1CCc2c(sc3c2CN2CC(=O)NC2=N3)C1.Cl (stereo not given) | 0.178 | 0 |  | 
> 250 µM | > 250000 nM | CN1C(=O)CN2Cc3c(sc4c3CCCC4)N=C21 |  |  |  | 
12 µM | 1200 nM | CN(C(=O)CCCOc1ccc2[nH]c(=O)ccc2c1)C1CCCCC1 [CILOSTAMIDE] |  |  |  | Decrease in blood pressure (Rattus norvegicus [12]): 1; Decrease in blood pressure (Rattus norvegicus [13]): -1; Decrease in blood pressure (Rattus norvegicus [14]): -1; Initial blood pressure (Rattus norvegicus [15]): 125 mmHg; Change in heart rate (Rattus norvegicus [16]): 20%; Change in heart rate (Rattus norvegicus [17]): 21%; Change in heart rate (Rattus norvegicus [18]): 26%; Change in heart rate (Rattus norvegicus [19]): 22%
0.53 µM | 180 nM | CC1CCCc2c1sc1c2CN2CC(=O)N=C2N1.Cl (stereo not given) |  |  | 0 | Delta A/min (Rattus norvegicus [9]): 0.118; Delta A/min (Rattus norvegicus [10]): 0.053; Delta A/min (Rattus norvegicus [11]): 0.079; Delta A/min (Rattus norvegicus [6]): 0.116; Delta A/min (Rattus norvegicus [7]): 0; Delta A/min (Rattus norvegicus [8]): 0.036
230 µM | 10000 nM | Cc1cc2c(s1)N=C1NC(=O)C(C)N1C2 (stereo not given) |  |  |  | 
250 µM | 84000 nM | Cl.O=C1CN2C=c3c4c(sc3=NC2=N1)CCCC4 | 0.183 | 0.047 ΔA/min |  | Delta A/min (Rattus norvegicus [6]): 0.185; Delta A/min (Rattus norvegicus [7]): 0.068; Delta A/min (Rattus norvegicus [8]): 0.195
34 µM | 1600 nM | O=C1CN2Cc3c(sc4c3COc3ccccc3-4)N=C2N1 |  |  |  | 
19 µM | 900 nM | Cl.O=C1CN2Cc3c(sc4c3CCc3ccccc3-4)N=C2N1 | 0.207 | 0.191 ΔA/min |  | 

EC50 (Rattus norvegicus [1]) | EC50 (Rattus norvegicus [2]) | SMILES | Delta A/min (Rattus norvegicus [3]) | Delta A/min (Rattus norvegicus [4]) | Delta A/min (Rattus norvegicus [5]) | other results
125 µM | 35000 nM | Cc1cc2c(s1)NC1=NC(=O)CN1C2.Cl |  |  | 0.162 ΔA/min | 
> 250 µM | > 250000 nM | CCCCC1C(=O)NC2=Nc3sc4c(c3CN21)CCCC4 (stereo not given) |  |  |  | 
0.58 µM | 80 nM | CCCc1sc2c(c1C)CN1CC(=O)NC1=N2.Cl |  |  | 0.09 ΔA/min | Delta A/min (Rattus norvegicus [10]): 0.128; Delta A/min (Rattus norvegicus [11]): 0.154; Delta A/min (Rattus norvegicus [6]): 0.242; Delta A/min (Rattus norvegicus [7]): 0.09; Delta A/min (Rattus norvegicus [8]): 0.213
32 µM | 200 nM | CC1CCc2c(sc3c2CN2C(=N3)NC(=O)C2C)C1.Cl (stereo not given) | 0.207 | 152000 |  | 
> 250 µM | 10000 nM | Cl.O=C1CN2Cc3sccc3N=C2N1 | 0.308 | 0.256 ΔA/min |  | 
27 µM | 250 nM | CC(C)(C)C1CCc2c(sc3c2CN2CC(=O)NC2=N3)C1.Cl (stereo not given) | 0.117 | 4000 |  | 
5.3 µM | 150 nM | Cl.O=C1CN2Cc3c(sc4ccccc34)N=C2N1 | 0.183 | 0.092 ΔA/min |  | 
3 µM | 30 nM | CC1CCCc2c1sc1c2CN2C(=NC(=O)C2C)N1.Cl (stereo not given) | 0.183 | 0.047 ΔA/min |  | 
> 250 µM | > 250000 nM | O=C1CN2Cc3ccsc3N=C2N1 |  |  |  | 
18 µM | 170 nM | Cl.O=C1CN2Cc3c(sc4c3CCCCC4)N=C2N1 |  |  | 0.202 ΔA/min | 
19 µM | 15000 nM | Cc1csc2c1CN1CC(=O)NC1=N2.Cl |  |  | 0.188 ΔA/min | 
> 250 µM | 90000 nM | O=C1CN2Cc3cscc3N=C2N1 |  |  |  | 
2 µM | 190 nM | CCCCCc1sc2c(c1C)CN1CC(=O)NC1=N2.Cl |  |  | 0.002 ΔA/min | 
13.5 µM | 29000 nM | Cl.Cl.O=C1CN2Cc3c(sc4c3CCN(Cc3ccccc3)C4)N=C2N1 | 0.186 | 121000 |  | 
> 250 µM | 60000 nM | CCC1C(=O)NC2=Nc3sc4c(c3CN21)CCCC4 (stereo not given) |  |  |  | 
20 µM | 130 nM | Cc1sc2c(c1C)CN1C(=N2)NC(=O)C1C.Cl (stereo not given) | 0.183 | 0.076 ΔA/min |  | 
1.3 µM | 200 nM | Cl.O=C1CN2Cc3c(sc4c3CCOC4)N=C2N1 | 0.171 | 113000 |  | 
4.2 µM | 1900 nM | Cc1c(Cl)sc2c1CN1CC(=O)NC1=N2.Cl |  |  | 0.222 ΔA/min | Delta A/min (Rattus norvegicus [9]): 0.122; Delta A/min (Rattus norvegicus [10]): 0.106; Delta A/min (Rattus norvegicus [11]): 0.121; Delta A/min (Rattus norvegicus [6]): 0.166; Delta A/min (Rattus norvegicus [7]): 0.077; Delta A/min (Rattus norvegicus [8]): 0.166
36 µM | 17000 nM | Cc1sc2c(c1Cl)CN1CC(=O)NC1=N2.Cl |  |  | 0.28 ΔA/min | 
250 µM | 12000 nM | Cc1cc2c(s1)CN1CC(=O)NC1=N2.Cl | 0.228 | 0.217 ΔA/min |  | 
